In general, IC50 refers to the concentration at which inhibition is half-maximal. A lower IC50 goes with greater potency.

The nature of data set [1]: Teratogenic activity in rat embryo assessed as incidence of major malformation at 50 ug/mL after 45 hrs relative to control. In kind it is toxicity. In outline: (§1)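 Time-pregnant rats were euthanized with CO2 on gestation day 9. Embryos were dissected on day 9.5 at stages 11a-11c and cultured in 2.0 mL rat serum plus 0.5 mL Waymouth's MB 752/1 with penicillin-streptomycin. Test material in EtOH-DMSO (1:1) was added at culture start, with a solvent control. Growth, development score and major malformations were assessed after 45 h; controls were pooled across experiments.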

Data set [2] is described as follows: Binding affinity to nicotinic receptor.
The species named for data set [3] is Rattus norvegicus. In words: Effect on growth and morphogenesis of organogenesis-staged rat embryo at 5 ug/mL after 45 hrs relative to control. In kind it is functional. The method, boiled down: as §1
Data set [4] can be described thus: Teratogenic activity in rat embryo assessed as incidence of major malformation at 20 ug/mL after 45 hrs relative to control. In kind it is toxicity. In outline: as §1
Data set [5] in a line: Teratogenic activity in rat embryo assessed as incidence of major malformation at 250 ug/mL after 45 hrs relative to control. The format is toxicity. In outline: as §1
A short description of data set [6]: Teratogenic activity in rat embryo assessed as incidence of major malformation at 80 ug/mL after 45 hrs relative to control. The format is toxicity. In outline: as §1
Data set [7] is filed under the species Rattus norvegicus. The data set can be described thus: Effect on growth and morphogenesis of organogenesis-staged rat embryo at 80 ug/mL after 45 hrs relative to control. In kind it is functional. In outline:
as §1

The species named for data set [8] is Rattus norvegicus. The data set can be described thus: Effect on growth and morphogenesis of organogenesis-staged rat embryo at 20 ug/mL after 45 hrs relative to control. The format is functional. The method, boiled down: as §1
The species named for data set [9] is Rattus norvegicus. The data set can be described thus: Effect on growth and morphogenesis of organogenesis-staged rat embryo at 250 ug/mL after 45 hrs relative to control. In kind it is functional. The method, boiled down:
as §1

The nature of data set [10]: Binding affinity to muscarinic acetylcholine receptor.
The nature of data set [11]: Teratogenic activity in rat embryo assessed as incidence of major malformation at 5 ug/mL after 45 hrs relative to control. In kind it is toxicity. The method, boiled down:
as §1

Data set [12] is filed under the species Rattus norvegicus. The data set can be described thus: Effect on growth and morphogenesis of organogenesis-staged rat embryo at 1.25 ug/mL after 45 hrs relative to control. The format is functional. The method, boiled down:
(§2)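 Rat whole embryo culture: gestation day 9.5 embryos (stages 11a-11c) dissected from time-pregnant dams. Medium was 2.0 mL rat serum plus 0.5 mL Waymouth's MB 752/1 with penicillin-streptomycin. Test material was dissolved in EtOH-DMSO (1:1) and added at the start of culture; the solvent served as control. After 45 h, a developmental score was assigned and major malformations recorded. Controls were pooled across experiments.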

The nature of data set [13]: Teratogenic activity in rat embryo assessed as incidence of major malformation at 1.25 ug/mL after 45 hrs relative to control. The format is toxicity. The method, boiled down:
as §1

Data set [14] can be described thus: Embryotoxicity in rat embryo at 250 ug/mL. In kind it is toxicity. In outline:
as §1

Data set [15] is filed under the species Rattus norvegicus. In words: Effect on growth and morphogenesis of organogenesis-staged rat embryo at 0.1 ug/mL after 45 hrs relative to control. The format is functional. The method, boiled down: as §2
Data set [16] can be described thus: Embryotoxicity in rat embryo at 80 ug/mL. In kind it is toxicity. In outline: as §1
A short description of data set [17]: Embryotoxicity in rat embryo at 20 ug/mL. The format is toxicity. The method, boiled down:
as §1

Data set [18] is described as follows: Embryotoxicity in rat embryo at 5 ug/mL. The format is toxicity. The method, boiled down:
as §1

On to `CN1C[C@@H]2C[C@H](C1)c1cccc(=O)n1C2`, for which the Activity in data set [1] turned out to be 26.2%; in the data set filed under Rattus norvegicus [3] it was 29%; in data set [4], 29.8%; in data set [5], 22.9%; in data set [6] it was 24%. This compound came in with an IC50 in data set [2] of 5e-05 mM.
For the compound `O=C1CCC[C@@H]2[C@@H]3C[C@H](CN12)[C@H]1CCCCN1C3`, the values for the Activity in the data set filed under Rattus norvegicus [7], in the data set listed under Rattus norvegicus [3] and in the data set listed under Rattus norvegicus [8] were 30.5%, 29.5% and 29.2%, respectively.
In the case of `O=c1cccc2n1C[C@H]1C[C@@H]2CN2CCCC[C@H]12` [ANAGYRINE], the Activity was 28.2% in the data set filed under Rattus norvegicus [7]; 15.5% in the data set filed under Rattus norvegicus [9]; “Not Active” in data set [11]; 28.2% in the data set listed under Rattus norvegicus [3]; “Not Active” in data set [4]; “Active” in data set [5]. For the same compound, the Activity was 26.5% in the data set listed under Rattus norvegicus [8] and “Not Active” in [6]. For the same compound, the values for the IC50 in data set [10] and in data set [2] were 132 µM and 2.1 mM, respectively.
Regarding `COc1ccc2c(c1O)-c1c(O)c(OC)cc3c1[C@H](C2)[N+](C)(C)CC3` [MAGNOFLORINE], the Activity in the data set filed under Rattus norvegicus [7] is 28.2%; in the data set filed under Rattus norvegicus [12] it was 28.2%; in data set [13], “Not Active”; in data set [11], “Not Active”; in the data set listed under Rattus norvegicus [3], 29%; in data set [4] it was “Not Active”. Further, the Activity in the data set filed under Rattus norvegicus [8] is 27.8%; in data set [6] it was “Not Active”.
`COc1ccc2c(=O)oc3c(OC)cc(CCN(C)C)c4c(=O)oc1c2c34` [TASPINE]: the Activity entry was “Toxic” in data set [14]; 27.7% in the data set listed under Rattus norvegicus [12]; 27.6% in the data set filed under Rattus norvegicus [15]; “Not Active” in data set [13]; “Not Active” in [11]; “Toxic” in [16]. For the same compound, the Activity entry in data set [17] and in data set [18] was “Toxic” throughout.
Take `CN1CCCCC1CC(=O)c1ccc(O)cc1` (stereo not given) [THALICHROIDINE]: the Activity in the data set listed under Rattus norvegicus [7] is 29.2%; in data set [11] it was “Not Active”; in the data set listed under Rattus norvegicus [3] it was 30.8%; in [4] it was “Not Active”; in the data set listed under Rattus norvegicus [8] it was 29.5%.
